Screens: PubChem, several laboratories
In the library only some 1.9% were active in any assay of this set; here they are far more common.
SR-BI DiI-HDL act = activators of SR-BI mediated DiI-HDL uptake, primary screen, ldlA[mSR-BI] CHO cells, DiI fluorescence; activation, % at 12.5 µM; 3 h; 100 = double the neutral-control signal; 320,000 compounds, 0.096% hits; AID 504775, 2011;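 active = mean replicate activation of at least 60% and every replicate at or above 60%; inconclusive = mean or all-replicate condition met, but not both; inactive = mean below 60% and not all replicates reaching 60%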
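system = CHO ldlA[mSR-BI] cells, LDL receptor-null, SR-BI overexpressing | medium = Ham's F12 with 0.5% BSA, HEPES 25 mM, pH 7.4 | probe or stimulus = DiI-HDL 10 µg/mL | compound dosing = single-point compound dose | incubation = compound exposure 3 h, 37 °C | technique = DiI fluorescence, bottom read | read-out = cell-associated DiI fluorescence as measure of HDL uptake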
SR-BI DiI inh = inhibitors of SR-BI mediated HDL lipid uptake, primary screen, ldlA[mSR-BI] cells, fluorescence, single point | Scavenger receptor class B member 1 (Mus musculus), Q61009 | ldlA[mSR-BI] CHO cells, DiI-HDL uptake fluorescence, 3 h | inhibition, % at 12.5 µM | 320,000 compounds, 0.96% hits;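 active = mean replicate inhibition of at least 70% and a set share of replicates each scoring 70 or more; inconclusive = meets just one of the two criteria; inactive = fails both criteria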
Neddyl block = inhibitors of cullin neddylation, primary screen, biochemical, TR-FRET, uHTS, NAE and Ubc12 | inhibition, % at 25 µM | 360,000 compounds, 0.58% hits; in the data active = inhibition above about 36%
Target sequence (P61081 whole entry, looked up): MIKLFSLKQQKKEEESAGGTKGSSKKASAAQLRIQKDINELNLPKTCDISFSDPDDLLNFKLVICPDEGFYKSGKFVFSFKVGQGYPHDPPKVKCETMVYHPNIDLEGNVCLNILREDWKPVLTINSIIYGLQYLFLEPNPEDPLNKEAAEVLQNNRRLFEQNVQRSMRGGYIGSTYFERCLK
Target sequence (Q13564 whole entry, looked up): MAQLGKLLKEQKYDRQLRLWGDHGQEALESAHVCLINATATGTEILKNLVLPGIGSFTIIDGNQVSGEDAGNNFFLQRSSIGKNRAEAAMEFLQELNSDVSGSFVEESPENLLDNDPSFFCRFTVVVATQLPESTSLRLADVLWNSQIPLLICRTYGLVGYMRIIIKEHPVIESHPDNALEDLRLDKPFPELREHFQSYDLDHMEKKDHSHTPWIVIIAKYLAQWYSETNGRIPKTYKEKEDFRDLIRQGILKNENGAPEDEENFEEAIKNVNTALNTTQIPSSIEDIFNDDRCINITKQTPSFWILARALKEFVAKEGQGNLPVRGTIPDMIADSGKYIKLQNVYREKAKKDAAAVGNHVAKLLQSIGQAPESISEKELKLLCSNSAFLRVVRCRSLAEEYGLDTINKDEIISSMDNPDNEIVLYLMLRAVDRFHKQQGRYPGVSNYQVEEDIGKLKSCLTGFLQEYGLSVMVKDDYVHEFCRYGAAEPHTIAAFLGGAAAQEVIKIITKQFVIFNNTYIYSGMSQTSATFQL
UBC13 inh = UBC13 polyubiquitin chain formation inhibitors, primary screen, biochemical, TR-FRET, uHTS | 330,000 compounds, 0.47% hits | Ubiquitin-conjugating enzyme E2 N (Homo sapiens), P61088 | inhibition, % at 20 µM; in the data active = inhibition above about 45%, passing the limit was not always enough; inconclusive = no clear call, values can overlap the other calls
Hits are given with their value; i = inactive; ? = inconclusive; nt = not tested or not shown; ! = not active in a repeat.

SMILES	SR-BI DiI-HDL act	SR-BI DiI inh	Neddyl block	UBC13 inh
COCCN(C(=O)COC(=O)c1c(C)nn(-c2ccccc2)c1C)c1c(N)n(Cc2ccccc2)c(=O)[nH]c1=O	nt	nt	i	nt
Cc1sc(NC(=O)c2ccco2)c(C(c2ccccc2)N2CCC(C)CC2)c1C (stereo not given)	i	i	45.0	i
Cc1cc(/C=N\NC(=O)COc2cccc3cccnc23)c(C)n1-c1ccc(Br)cc1	i	i	i	i
COc1ccc(-c2[nH]n(-c3ccc([N+](=O)[O-])cc3)c(=O)c2C=NCCN2CCNCC2)cc1	nt	nt	nt	i
COc1ccc([C@H]2CC(=O)C[C@@H](CCn3cccn3)O2)cc1	nt	nt	i	nt
Cc1cccc(C(=O)OCC(=O)N2CCN(C(=O)c3ccco3)CC2)c1O	i	i	i	i
O=C(NCCC1=CCCCC1)c1c(O)nc2ccccn2c1=O	i	i	i	i
COc1ccc(C(=O)Nc2nc(-c3ccc([N+](=O)[O-])cc3)c(-c3ccccc3)s2)cc1	i	i	i	i
COc1ccc(/C=N\NC(=O)c2ccccc2)cc1COc1ccc(F)cc1	i	i	i	i
Cc1c(Br)cnn1C(C)C(=O)N1CCN(c2ccc(F)cc2)CC1 (stereo not given)	i	i	i	i
COc1ccccc1-c1oc2ccccc2c1C#CC1(O)CCCCC1	i	i	nt	i
CC(NC(=O)c1ccccc1O)c1ccccc1 (stereo not given)	nt	nt	46.3	i
CCCCc1ccc(NC(=S)Nc2ccc(Nc3ccc(OC)cc3)cc2)cc1	i	80.7	i	i
CNC(=O)c1c(NC(=O)c2ccco2)sc2c1CCC2	i	i	i	i
Cc1cc(C)n(Cc2ccc(C(=O)N/N=C/c3ccc(-c4ccc([N+](=O)[O-])cc4)o3)o2)n1	i	103.5	i	i
O=C(Nc1ccc(N2CCN(C(=O)c3ccccc3)CC2)c(Cl)c1)c1ccco1	i	i	i	i
COc1cccc(Nc2nc(-c3ccc4c(c3)OCCO4)cs2)c1	i	91.4	i	i
C=CCN1C(=O)c2ccc(C(=O)N(CC)CC(=O)Nc3ccc(OC)cc3)cc2C1=O	i	i	i	i
CCC(=O)N1CCN(c2ccc(NC(=O)c3cc4ccccc4o3)cc2Cl)CC1	i	79	i	i
Cc1ccc(S(=O)(=O)N2CC(O)CC2C(=O)OCC(=O)Nc2ccc([N+](=O)[O-])cc2C(F)(F)F)cc1C (stereo not given)	i	i	i	i
Cc1cccc(C2Nc3ccccc3C(=O)N2c2ccccc2)n1 (stereo not given)	i	i	nt	i
CC1CCC2(CC1)NC(=O)N(CC(=O)NC(=O)Nc1ccc3c(c1)OCCO3)C2=O (stereo not given)	nt	nt	i	i
O=C(N/N=C/c1ccccc1Br)c1cccc(S(=O)(=O)N2CCOCC2)c1	i	79.5	i	i
O=C(COC(=O)COc1cccc(Br)c1)Nc1c(Cl)cccc1Cl	373.6	i	i	i
Cc1ccc(-c2cc(-c3ccc(C)cc3O)[nH]n2)cc1	i	100	i	i
SMILES	SR-BI DiI-HDL act	SR-BI DiI inh	Neddyl block	UBC13 inh
Cc1nc(C(=O)NCCO)cc2c1[nH]c1ccccc12	i	i	i	i
Cc1nc(C(=O)NC2CCCCC2)sc1C1(C)CC(c2cccc([N+](=O)[O-])c2)=NO1 (stereo not given)	i	76	i	i
COc1cccc(CN(C(=O)/C=C/c2ccco2)C2CCS(=O)(=O)C2)c1 (stereo not given)	i	i	i	i
COc1cc2c3nnc(-c4ccc(F)cc4)c-3cn(Cc3cccc(C)c3)c2cc1OC	i	i	nt	78.8
C/C(=N/NC(=O)NC12CC3CC(CC(C3)C1)C2)c1ccccc1	i	i	i	i
Cc1ccccc1NC(=O)Cc1nc(COC(=O)c2cccc(C)c2O)cs1	i	i	i	i
Cc1ccc(NC(=O)CN2C(=O)N/C(=C/c3ccc(N4CCOCC4)cc3)C2=O)cc1	i	i	i	i
Nc1ccc(C(=O)n2c3ccccc3c3ccccc32)cc1	i	90.8	i	?
COc1ccccc1Nc1ccc(Nc2ccccc2OC)nn1	i	80.7	i	i
CC(=O)Oc1ccc(-c2csc(Nc3ccc(S(N)(=O)=O)cc3)n2)cc1	i	i	i	i
COC(=O)[C@]12CCCCC=C1N(Cc1ccco1)C(=O)[C@H](CC(=O)N1CCC(c3ccccc3)CC1)C2	nt	nt	i	nt
CCCCOc1ccccc1NC(=O)CC1SC(=NCC)N(CC)C1=O (stereo not given)	i	83.6	i	i
CC(C)n1ncc2c(C(=O)NCC(=O)Nc3ccccc3Br)cc(C3CC3)nc21	i	i	40.4	i
COc1ccc([C@H]2C[C@H](O)[C@@H](n3cc(-c4ccc(F)cc4)nn3)CN2Cc2cccs2)cc1	nt	nt	i	nt
O=C(Nc1ccc(N2CCCCC2)c(S(=O)(=O)Nc2ccccc2Cl)c1)c1cccnc1	i	i	i	i
O=C(N/N=C/c1sc(N2CCOCC2)nc1-c1ccccc1)c1cccc(S(=O)(=O)N2CCCC2)c1	i	97.4	nt	i
N#Cc1c(NC(=O)c2ccccc2)sc2c1CCCCC2	i	78.5	nt	i
Cc1[nH]n(-c2ccccc2)c(=O)c1/C=N/NC(=O)c1ccccc1F	i	105.8	i	i
Cc1c(NC(=O)/C(C#N)=C/c2ccc(-c3ccc(Cl)c(Cl)c3)o2)c(=O)n(-c2ccccc2)n1C	i	73.8	i	i
COC(=O)C1=C(C)NC(C)=C(C(=O)OC)C1C(=O)OCC(=O)N1c2ccccc2CC1C (stereo not given)	i	i	46!	i
COc1ccc(NC(=O)c2cc(C3CC3)nc3c2cnn3C(C)C)cc1OC	i	74.3	i	i
Cc1cc(C)nc(SCc2ccc(C(=O)N/N=C/c3cccc(O)c3O)cc2)n1	i	92.7	i	i
COc1ccc(-c2sc(NC(=O)c3ccc(C)cc3)nc2-c2ccc([N+](=O)[O-])cc2)cc1	i	90.5	i	i
COc1ccc(C(CCN2CCN(c3ccccc3)CC2)c2c(OC)cc(OC)c3c(-c4ccccc4)cc(=O)oc23)cc1 (stereo not given)	i	i	i	i
CCCCOc1ccc(C(=O)N2CCN(CC(=O)Nc3ccc(C)cc3)CC2)cc1OC	i	78	i	i
SMILES	SR-BI DiI-HDL act	SR-BI DiI inh	Neddyl block	UBC13 inh
Cc1nnc(SC(C)C(=O)Nc2ccc3ccccc3c2)n1C (stereo not given)	i	i	i	i
O=C(C(=O)N1CCN(c2ccccc2F)CC1)c1ccccc1	nt	nt	i	nt
NNC(=O)c1cc2c(s1)-c1cc(Cl)ccc1SC2	i	99	nt	i
Cc1[nH]c2ccccc2c1/C=N/Nc1nc(N2CCCCC2)nc(N2CCCCC2)n1	i	90.6	i	i
CCOC(=O)N1CCC(c2cc(=O)n3[nH]ccc3n2)CC1	i	i	41.3	i
CCCNC(=O)C1(C)CCN(C(=O)c2ccc3c(c2)CCO3)C1 (stereo not given)	nt	nt	i	nt
CCOC(=O)Cc1cc(=O)n2[nH]c(C)c(-c3ccc(OC)cc3)c2n1	i	i	41.7	i
CCN(Cc1cccs1)C(=O)CN1CCN(S(=O)(=O)c2ccc3c(c2)OCCCO3)CC1	i	i	i	i
COc1ccc2c(c1)-c1nc(NC(=O)c3cccs3)sc1CC2	i	79	i	i
CCOc1ccc(S(=O)(=O)NC(C)C(=O)NCc2cccnc2)cc1 (stereo not given)	i	i	i	i
Cc1ccc2c(=O)n3c(nc2c1)C(Cc1ccccc1)NC(=O)c1ccc(Cl)cc1-3 (stereo not given)	nt	nt	nt	i
Cc1cccc(NC(=O)CSc2nnc(CNC(=O)c3ccc(S(=O)(=O)N(C)C)cc3)n2-c2cccc(C)c2)c1	i	85	i	i
